Measurements published in ChEMBL document CHEMBL1208737, “Synthesis and in vitro evaluation of N-alkyl-3-hydroxy-3-(2-imino-3-methyl-5-oxoimidazolidin-4-yl)indolin-2-one analogs as potential anticancer agents” (2010).

Assays:
Format in all cases: functional
SW-620 = test: Growth inhibition of human SW620 cells by sulforhodamine B assay
How it was run: (§1)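 Five-dose response testing across a 57-line human tumour panel (leukemia, non-small cell lung, colon, CNS, melanoma, ovarian, renal, prostate, breast), done after a single-dose primary screen run per the NCI method. Effect plotted against log10 molar drug concentration for each cell line. GI50 is the concentration giving a 50% reduction in net protein increase versus control cells.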

OVCAR-3 = test: Growth inhibition of human OVCAR-3 cells by sulforhodamine B assay; how it was run: as §1
NCI-H226 = test: Growth inhibition of human NCI-H226 cells by sulforhodamine B assay; how it was run: as §1
SK-OV-3 = test: Growth inhibition of human SKOV3 cells by sulforhodamine B assay; how it was run: as §1
COLO 205 = test: Growth inhibition of human COLO205 cells by sulforhodamine B assay; how it was run: as §1
HL-60(TB) = test: Growth inhibition of human HL-60(TB) cells by sulforhodamine B assay; how it was run: as §1
SF-268 = test: Growth inhibition of human SF268 cells by sulforhodamine B assay; how it was run: as §1
DU-145 = test: Growth inhibition of human DU145 cells by sulforhodamine B assay; how it was run: as §1
HCT-116 = test: Growth inhibition of human HCT116 cells by sulforhodamine B assay; how it was run: as §1
OVCAR-8 = test: Growth inhibition of human OVCAR8 cells by sulforhodamine B assay; how it was run: as §1
K562 = test: Growth inhibition of human K562 cells by sulforhodamine B assay; how it was run: as §1
SF-539 = test: Growth inhibition of human SF539 cells by sulforhodamine B assay; how it was run: as §1
MDA-MB-231 = test: Growth inhibition of human MDA-MB-231 cells by sulforhodamine B assay; how it was run: as §1
[1] = Growth inhibition of human […] cells by sulforhodamine B assay; how it was run: as §1
MCF7 = test: Growth inhibition of human MCF7 cells by sulforhodamine B assay; how it was run: as §1
OVCAR-4 = test: Growth inhibition of human OVCAR4 cells by sulforhodamine B assay; how it was run: as §1
HOP-62 = test: Growth inhibition of human HOP62 cells by sulforhodamine B assay; how it was run: as §1
NCI-H322M = test: Growth inhibition of human NCI-H322M cells by sulforhodamine B assay; how it was run: as §1
SK-MEL-2 = test: Growth inhibition of human SK-MEL-2 cells by sulforhodamine B assay; how it was run: as §1
Malme-3M = test: Growth inhibition of human MALME-3M cells by sulforhodamine B assay; how it was run: as §1
CCRF-CEM = test: Growth inhibition of human CCRF-CEM cells by sulforhodamine B assay; how it was run: as §1
BT-549 = test: Growth inhibition of human BT549 cells by sulforhodamine B assay; how it was run: as §1
T47D = test: Growth inhibition of human T47D cells by sulforhodamine B assay
How it was run: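 Part of a 57-line human tumour cell panel run at five doses. Growth effect was plotted against log10 molar drug concentration for each cell line. GI50 is the concentration giving a 50% reduction in net protein increase relative to untreated control cells, read from the dose-response curve.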

NCI/ADR-RES = test: Growth inhibition of human NCI/ADR-RES cells by sulforhodamine B assay; how it was run: as §1
HCT-15 = test: Growth inhibition of human HCT15 cells by sulforhodamine B assay; how it was run: as §1
NCI-H460 = test: Growth inhibition of human NCI-H460 cells by sulforhodamine B assay; how it was run: as §1
NCI-H522 = test: Growth inhibition of human NCI-H522 cells by sulforhodamine B assay; how it was run: as §1
RXF 393 = test: Growth inhibition of human RXF393 cells by sulforhodamine B assay; how it was run: as §1
[2] = Growth inhibition of human Hs 578T cells by sulforhodamine B assay; how it was run: as §1
[3] = read-out: LC50 (the source's name)

For `COc1ccc(CN2C(=O)C(O)(C3C(=O)NC(=N)N3C)c3cc(Cl)ccc32)cc1` (stereo not drawn), the GI50 (SW-620) was 2.59 µM, the CC50 (SW-620; [3]) was 49.6 µM and the GI50 (OVCAR-3) was 2.08 µM. For the same compound, the CC50 (OVCAR-3; [3]) was 11.5 µM, the GI50 (NCI-H226) was 26.8 µM and the CC50 (NCI-H226; [3]) was > 100 µM. The GI50 (SK-OV-3) was 30.1 µM, the CC50 (SK-OV-3; [3]) was > 100 µM and the GI50 (COLO 205) was 14.3 µM. For the same compound, the CC50 (COLO 205; [3]) was > 100 µM, the GI50 (HL-60(TB)) was 3.22 µM and the LC50 (HL-60(TB)) was > 100 µM. For the same compound, the GI50 (SF-268) was 3.31 µM, the CC50 (SF-268; [3]) was 64.9 µM and the GI50 (DU-145) was 3.76 µM. The CC50 (DU-145; [3]) was 74.6 µM, the GI50 (HCT-116) was 3 µM and the LC50 (HCT-116) was 34.5 µM. For the same compound, the GI50 (OVCAR-8) was 1.35 µM, the CC50 (OVCAR-8; [3]) was 17.2 µM and the GI50 (K562) was 5.04 µM. For the same compound, the CC50 (K562; [3]) was > 100 µM, the GI50 (SF-539) was 3.12 µM and the CC50 (SF-539; [3]) was 79.1 µM. The GI50 (MDA-MB-231) was 8.55 µM, the CC50 (MDA-MB-231; [3]) was > 100 µM and the GI50 [1] was 2.62 µM. For the same compound, the CC50 [1, 3] was > 100 µM, the GI50 (MCF7) was 3.22 µM and the LC50 (concentration killing 50% of starting cells) (MCF7) was > 100 µM. The GI50 (OVCAR-4) was 5.52 µM, the CC50 (OVCAR-4; [3]) was > 100 µM and the GI50 (HOP-62) was 5.12 µM. The CC50 (HOP-62; [3]) was > 100 µM, the GI50 (NCI-H322M) was 14.3 µM and the CC50 (NCI-H322M; [3]) was > 100 µM. The GI50 (SK-MEL-2) was 10.4 µM, the CC50 (SK-MEL-2; [3]) was 96 µM and the GI50 (Malme-3M) was 29.6 µM. The CC50 (Malme-3M; [3]) was > 100 µM, the GI50 (CCRF-CEM) was 2.06 µM and the CC50 (CCRF-CEM; [3]) was > 100 µM. The GI50 (BT-549) was 2.98 µM, the LC50 (BT-549) was 54.9 µM and the GI50 (T47D) was 13.5 µM. The LC50 (T47D) was > 100 µM, the GI50 (NCI/ADR-RES) was 1.88 µM and the CC50 (NCI/ADR-RES; [3]) was 36.5 µM. For the same compound, the GI50 (HCT-15) was 12.6 µM, the LC50 (concentration killing 50% of starting cells) (HCT-15) was > 100 µM and the GI50 (NCI-H460) was 26.8 µM. For the same compound, the LC50 (NCI-H460) was > 100 µM, the GI50 (NCI-H522) was 1.86 µM and the LC50 (concentration killing 50% of cells) (NCI-H522) was 20.5 µM. For the same compound, the GI50 (RXF 393) was 6.29 µM, the CC50 (RXF 393; [3]) was > 100 µM and the GI50 [2] was 2.04 µM. For the same compound, the CC50 [2, 3] was > 100 µM.
